In ChEMBL document CHEMBL4368909, “Identification of Dihydrofuro[3,4- d]pyrimidine Derivatives as Novel HIV-1 Non-Nucleoside Reverse Transcriptase Inhibitors with Promising Antiviral Activities and Desirable Physicochemical Properties” (J Med Chem, 2019):
Values after ≈ are worked out from the molar mass of the structure shown.

Legend:
[1] = Aqueous solubility of the compound at pH at 7.4 by HPLC analysis; format: physicochemical; details: buffer, pH 7.4
Summary of the method: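 Aqueous solubility read by HPLC in buffer at pH 2.0, 7.0 or 7.4.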

Cytochrome P450 2D6 = Cytochrome P450 2D6 (Homo sapiens, UniProt P10635); experiment: Inhibition of CYP2D6 in human liver microsomes using dextromethorphan as substrate after 10 mins in presence of NADPH; format: ADME
Sequence of Cytochrome P450 2D6 (P10635 whole entry): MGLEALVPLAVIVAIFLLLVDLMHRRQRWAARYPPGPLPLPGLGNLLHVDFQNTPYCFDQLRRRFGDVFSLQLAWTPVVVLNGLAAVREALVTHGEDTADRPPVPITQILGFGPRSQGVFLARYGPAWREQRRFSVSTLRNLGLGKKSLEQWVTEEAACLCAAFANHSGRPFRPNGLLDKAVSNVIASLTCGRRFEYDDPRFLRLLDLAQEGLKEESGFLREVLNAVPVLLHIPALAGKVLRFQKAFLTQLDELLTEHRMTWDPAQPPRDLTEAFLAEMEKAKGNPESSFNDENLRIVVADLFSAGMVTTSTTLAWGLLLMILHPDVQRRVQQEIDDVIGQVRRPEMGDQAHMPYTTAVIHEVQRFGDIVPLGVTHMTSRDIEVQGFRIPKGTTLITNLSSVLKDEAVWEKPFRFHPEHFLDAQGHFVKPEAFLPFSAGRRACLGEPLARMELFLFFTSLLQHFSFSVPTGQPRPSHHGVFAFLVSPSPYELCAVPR

[2] = Protein binding in rat plasma at 2 uM after 5 hrs by LC/MS analysis; format: ADME, cell-free; details: read-out: PPB (converted)
[3] = target: Voltage-gated inwardly rectifying potassium channel KCNH2 (Homo sapiens, UniProt Q12809); experiment: Inhibition of human ERG expressed in HEK293 cells at -80 mV holding potential by manual patch clamp assay
Sequence of Voltage-gated inwardly rectifying potassium channel KCNH2 (Q12809 whole entry): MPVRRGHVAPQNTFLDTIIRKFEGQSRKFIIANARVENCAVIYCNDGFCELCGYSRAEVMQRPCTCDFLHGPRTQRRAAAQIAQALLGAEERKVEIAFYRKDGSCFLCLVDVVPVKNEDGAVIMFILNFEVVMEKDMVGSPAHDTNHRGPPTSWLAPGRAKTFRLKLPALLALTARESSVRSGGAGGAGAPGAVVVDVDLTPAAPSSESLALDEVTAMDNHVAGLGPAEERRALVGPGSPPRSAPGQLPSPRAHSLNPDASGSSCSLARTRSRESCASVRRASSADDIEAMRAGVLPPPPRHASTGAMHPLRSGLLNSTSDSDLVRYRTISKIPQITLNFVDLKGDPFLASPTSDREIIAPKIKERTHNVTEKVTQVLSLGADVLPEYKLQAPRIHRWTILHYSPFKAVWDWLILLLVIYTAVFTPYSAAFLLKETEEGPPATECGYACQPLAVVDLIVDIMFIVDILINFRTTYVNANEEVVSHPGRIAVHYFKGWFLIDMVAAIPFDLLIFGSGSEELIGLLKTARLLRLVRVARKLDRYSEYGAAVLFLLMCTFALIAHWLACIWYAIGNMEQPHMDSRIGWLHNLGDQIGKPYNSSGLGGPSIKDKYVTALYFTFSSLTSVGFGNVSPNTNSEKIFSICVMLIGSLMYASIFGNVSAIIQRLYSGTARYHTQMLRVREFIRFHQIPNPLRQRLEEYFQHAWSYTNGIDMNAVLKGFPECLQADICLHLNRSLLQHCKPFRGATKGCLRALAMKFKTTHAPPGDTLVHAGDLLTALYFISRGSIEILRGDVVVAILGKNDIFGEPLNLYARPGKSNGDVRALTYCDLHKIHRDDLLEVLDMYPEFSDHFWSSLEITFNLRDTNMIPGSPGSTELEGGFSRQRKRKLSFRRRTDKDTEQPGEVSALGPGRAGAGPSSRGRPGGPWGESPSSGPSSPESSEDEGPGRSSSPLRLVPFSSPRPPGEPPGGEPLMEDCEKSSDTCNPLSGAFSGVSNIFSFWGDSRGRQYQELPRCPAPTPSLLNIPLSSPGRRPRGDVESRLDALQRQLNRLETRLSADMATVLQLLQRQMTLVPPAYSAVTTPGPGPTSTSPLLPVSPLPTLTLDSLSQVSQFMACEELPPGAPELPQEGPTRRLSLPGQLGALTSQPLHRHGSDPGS

[4] = system: Human immunodeficiency virus 1; experiment: Antiviral activity against HIV1 harboring reverse transcriptase Y181C mutant infected in human MT4 cells assessed as reduction in virus-induced cytopathic effect after 5 days by MTT assay; format: functional, organism-based; details: Human immunodeficiency virus 1, MT4, 120 h
Cytochrome P450 2C19 = Cytochrome P450 2C19 (Homo sapiens, UniProt P33261); experiment: Inhibition of CYP2C19 in human liver microsomes using S-mephenytoin as substrate after 10 mins in presence of NADPH; format: ADME
Sequence of Cytochrome P450 2C19 (P33261 whole entry): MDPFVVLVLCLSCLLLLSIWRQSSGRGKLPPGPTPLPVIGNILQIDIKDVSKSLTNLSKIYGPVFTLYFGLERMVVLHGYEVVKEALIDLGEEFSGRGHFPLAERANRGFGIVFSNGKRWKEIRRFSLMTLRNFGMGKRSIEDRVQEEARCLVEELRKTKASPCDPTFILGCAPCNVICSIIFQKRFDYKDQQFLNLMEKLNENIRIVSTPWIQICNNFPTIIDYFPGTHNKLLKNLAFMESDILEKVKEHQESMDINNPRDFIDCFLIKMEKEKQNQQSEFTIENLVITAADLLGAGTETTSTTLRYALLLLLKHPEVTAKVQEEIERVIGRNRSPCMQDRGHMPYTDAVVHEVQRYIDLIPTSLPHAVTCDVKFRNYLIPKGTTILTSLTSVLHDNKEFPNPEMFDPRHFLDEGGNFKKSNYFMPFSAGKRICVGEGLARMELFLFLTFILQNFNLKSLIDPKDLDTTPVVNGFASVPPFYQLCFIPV

[5] = system: Human immunodeficiency virus 1; experiment: Resistance factor, ratio of EC50 for HIV1 harboring reverse transcriptase E138K mutant to EC50 for wild type HIV1; format: functional
Summary of the method: (§1)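 The resistance factor is the EC50 against the mutant strain divided by the EC50 against wild-type HIV-1. Both were measured in MT-4 cells by MTT read-out of protection from virus-induced cytopathicity.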

[6] = Sub-acute toxicity in Kunming mouse assessed as effect on spleen at 50 mg/kg/day, po administered for 2 weeks by hematoxylin and eosin staining-based assay; format: organism-based; details: in vivo, 336 h
Summary of the method: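 Mice were dosed orally at 50 mg/kg/day for 2 weeks and observed for behavioural abnormalities during treatment. Organs were then examined by hematoxylin–eosin staining.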

[7] = system: Human immunodeficiency virus 1; experiment: Resistance factor, ratio of EC50 for HIV1 harboring reverse transcriptase K103N mutant to EC50 for wild type HIV1; format: functional; summary of the method: as §1
[8] = Protein binding in rat plasma assessed as recovery rate at 2 uM after 5 hrs by LC/MS analysis; format: ADME, cell-free
Cytochrome P450 3A4 = Cytochrome P450 3A4 (Homo sapiens, UniProt P08684); experiment: Inhibition of CYP3A4 in human liver microsomes using midazolam as substrate after 10 mins in presence of NADPH; format: ADME
Sequence of Cytochrome P450 3A4 (P08684 whole entry): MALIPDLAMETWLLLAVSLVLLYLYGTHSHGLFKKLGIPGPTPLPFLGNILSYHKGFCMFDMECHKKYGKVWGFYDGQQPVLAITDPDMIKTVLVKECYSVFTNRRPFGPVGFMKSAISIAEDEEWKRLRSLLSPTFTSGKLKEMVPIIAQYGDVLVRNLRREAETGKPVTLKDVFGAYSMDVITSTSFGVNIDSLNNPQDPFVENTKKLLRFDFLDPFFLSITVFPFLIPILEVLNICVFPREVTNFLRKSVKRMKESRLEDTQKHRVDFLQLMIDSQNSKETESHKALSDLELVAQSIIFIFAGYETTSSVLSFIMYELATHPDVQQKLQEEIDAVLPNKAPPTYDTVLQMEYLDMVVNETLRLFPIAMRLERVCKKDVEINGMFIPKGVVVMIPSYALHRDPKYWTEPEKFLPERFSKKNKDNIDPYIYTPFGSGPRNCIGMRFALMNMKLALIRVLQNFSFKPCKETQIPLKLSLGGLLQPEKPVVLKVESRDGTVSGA

[9] = system: Human immunodeficiency virus 1; experiment: Antiviral activity against HIV1 harboring reverse transcriptase L100I mutant infected in human MT4 cells assessed as reduction in virus-induced cytopathic effect after 5 days by MTT assay; format: functional, organism-based; details: Human immunodeficiency virus 1, MT4, 120 h
[10] = system: Human immunodeficiency virus 1; experiment: Antiviral activity against HIV1 RES056 infected in human MT4 cells assessed as reduction in virus-induced cytopathic effect after 5 days by MTT assay; format: functional, organism-based; details: Human immunodeficiency virus 1, RES056, MT4, 120 h
[11] = Acute toxicity in Kunming mouse assessed as mortality at 800 mg/kg, po measured after 2 weeks; format: organism-based; details: in vivo, 336 h
Summary of the method: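 Kunming mice received a single intragastric dose of 800 mg/kg. Deaths and behaviour were observed over 2 weeks and compared with a control group.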

[12] = AUC (0 to infinity) in Wistar rat at 2 mg/kg, iv by LC-MS/MS analysis; format: ADME, organism-based; design: dose 2 mg/kg, time infinity, route intravenous; details: in vivo
Summary of the method: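 Male/unspecified Wistar rats given one dose, 2 mg/kg intravenously or 20 mg/kg orally; plasma concentration–time profiles followed; PK parameters reported as mean ± SD, n = 5.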

[13] = Aqueous solubility of the compound in FASSIF by HPLC analysis; format: physicochemical; details: simulated gi fluid
Summary of the method: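 Solubility read by HPLC in fasted state simulated intestinal fluid (FaSSIF).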

[14] = target: Human immunodeficiency virus type 1 reverse transcriptase (Human immunodeficiency virus 1, UniProt Q72547); experiment: Inhibition of recombinant HIV1 reverse transcriptase using (DIG)-dUTP and biotin-labeled dNTPs as substrate after 1 hr by ELISA

Cc1cc(C#N)cc(C)c1Oc1nc(NC2CCN(Cc3ccc(C(N)=O)cc3)CC2)nc2c1COC2
solubility [1]: 6.59 µg/mL (≈ 13.2 µM) | IC50 (Cytochrome P450 2D6): > 50000 nM | fraction unbound at 5 h, 2 µM [2]: 0.082 | IC50 [3]: 830 nM | EC50 [4]: 4.4 nM | IC50 (Cytochrome P450 2C19): > 50000 nM | Ratio EC50 [5]: 4.4 | Activity [6]: Non-Toxic | Ratio EC50 [7]: 0.6 | Drug recovery [8]: 77.9% | IC50 (Cytochrome P450 3A4): > 50000 nM | EC50 [9]: 2.4 nM | EC50 [10]: 41.5 nM | Activity [11]: Non-Toxic | AUC(0-inf) [12]: 543 ng·h/mL | solubility [13]: 32.5 µg/mL (≈ 65.2 µM) | IC50 [14]: 51 nM
